According to ChEMBL document CHEMBL1128560, “Synthesis and structure-activity relationships of analogs of 2'-deoxy-2'-(3-methoxybenzamido)adenosine, a selective inhibitor of trypanosomal glycosomal glyceraldehyde-3-phosphate dehydrogenase” (J Med Chem, 1995):
pIC50: −log10 of the molar value.

Assays:
[1] = Inhibition of glyceraldehyde-3-phosphate dehydrogenase in Trypanosoma brucei
Outline: (§1)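 Enzyme sources: human erythrocyte GAPDH, glycosomal GAPDH from T. brucei, and glycosomal GAPDH from L. mexicana. IC50 is the inhibitor concentration at which 50% of enzyme activity remains. Poorly soluble compounds were not tested above their solubility limit, and the remaining activity at that level was recorded instead.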

[2] = TInhibition of glyceraldehyde-3-phosphate dehydrogenase in Leishmania mexicana; outline: as §1
[3] = biological target: Glyceraldehyde-3-phosphate dehydrogenase (Homo sapiens, UniProt P04406); test: Inhibition of Glyceraldehyde-3-phosphate dehydrogenase in human erythrocytes.; type: cell-based; outline: as §1
Chain of Glyceraldehyde-3-phosphate dehydrogenase (P04406 whole entry): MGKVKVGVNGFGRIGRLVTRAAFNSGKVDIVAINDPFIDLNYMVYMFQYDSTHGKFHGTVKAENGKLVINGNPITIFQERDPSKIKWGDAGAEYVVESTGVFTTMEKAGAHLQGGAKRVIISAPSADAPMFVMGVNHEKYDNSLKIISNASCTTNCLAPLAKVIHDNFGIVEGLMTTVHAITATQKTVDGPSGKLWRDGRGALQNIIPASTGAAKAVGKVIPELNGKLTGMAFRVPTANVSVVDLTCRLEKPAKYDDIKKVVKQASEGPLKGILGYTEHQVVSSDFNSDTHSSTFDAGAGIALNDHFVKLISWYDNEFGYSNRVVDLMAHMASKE

In the case of `Nc1ncnc2c1ncn2CCNC(=O)c1cccc(Cl)c1`, the pIC50 [1] was < 2.40 and the pIC50 [2] was < 2.40.

For `Nc1ncnc2c1ncn2CCNC(=O)c1cccc(F)c1`, the pIC50 [1] was < 2.40 and the pIC50 [2] was < 2.40.

For `NCCn1c(-c2cccs2)nc2c(N)ncnc21`, the pIC50 [1] was 2.74, the pIC50 [2] was 2.80 and the pIC50 [3] was 2.74.

With `Nc1ncnc2c1ncn2[C@@H]1CCC[C@H]1NC(=O)c1cccc(Br)c1` the pIC50 [1] was 2.82, the pIC50 [2] was 3.15 and the pIC50 [3] was 2.82.

For `Cc1ccc(C(=O)NCCn2cnc3c(N)ncnc32)cc1`, the pIC50 [1] was < 2.70 and the pIC50 [2] was < 2.40.

Molecule `Nc1ncnc2c1nc(-c1cccs1)n2[C@@H]1O[C@H](CO)[C@@H](O)[C@H]1O` has a pIC50 [1] of 3.22, a pIC50 [2] of 3.30 and a pIC50 [3] of 2.89.

For `COc1cccc(C(=O)N[C@@H]2[C@H](O)[C@@H](CO)O[C@H]2n2cnc3c(N)ncnc32)c1`, the pIC50 [1] was 2.66, the pIC50 [2] was 3.52 and the pIC50 [3] was < 2.00.

In the case of `COc1nc2c(N)ncnc2n1[C@@H]1O[C@H](CO)[C@@H](O)[C@H]1NC(=O)c1ccccc1`, the pIC50 [1] was 2.05, the pIC50 [2] was 2.05 and the pIC50 [3] was < 2.00.

`Nc1ncnc2c1nc(-c1cccs1)n2[C@@H]1O[C@H](CO)[C@@H](O)[C@H]1NC(=O)c1ccccc1` showed a pIC50 [1] of 2.92, a pIC50 [2] of 3.30 and a pIC50 [3] of 2.92.

With `Nc1ncnc2c1ncn2[C@@H]1O[C@H](CO)[C@@H](O)[C@H]1NCc1ccccc1` the pIC50 [1] was < 2.00, the pIC50 [2] was < 2.00 and the pIC50 [3] was < 2.00.

With `Nc1ncnc2c1ncn2[C@@H]1O[C@H](CO)[C@@H](O)[C@H]1NC(=O)c1ccc2[nH]cnc2c1` the pIC50 [1] was 2.52, the pIC50 [2] was 2.52 and the pIC50 [3] was < 2.00.

With `Nc1ncnc2c1ncn2[C@@H]1O[C@H](CO)[C@@H](O)[C@H]1NC(=O)c1cccc(Cl)c1` the pIC50 [1] was 3.30, the pIC50 [2] was 3.70 and the pIC50 [3] was < 2.70.

Work on `CCOc1cccc(C(=O)N[C@@H]2[C@H](O)[C@@H](CO)O[C@H]2n2cnc3c(N)ncnc32)c1` yielded a pIC50 [1] of 3.30, a pIC50 [2] of 3.40 and a pIC50 [3] of 3.22.

In the case of `Nc1ncnc2c1ncn2[C@@H]1O[C@H](CO)[C@@H](O)[C@H]1NC(=O)c1ccc(-c2ccccc2)cc1`, the pIC50 [1] was 3.70, the pIC50 [2] was 3.70 and the pIC50 [3] was 3.40.

In the case of `Nc1ncnc2c1ncn2[C@@H]1O[C@H](CO)[C@@H](O)[C@H]1NC(=O)c1ccc2cccnc2c1`, the pIC50 [1] was 3.00, the pIC50 [2] was 3.30 and the pIC50 [3] was < 2.70.

With `CC(C)COC(=O)N[C@@H]1[C@H](O)[C@@H](CO)O[C@H]1n1cnc2c(N)ncnc21` the pIC50 [1] was < 2.00, the pIC50 [2] was < 2.00 and the pIC50 [3] was < 2.00.

With `COc1cccc(C(=O)N[C@@H]2[C@H](O)[C@@H](CO)O[C@H]2n2cnc3c(N)nc(C)nc32)c1` the pIC50 [1] was < 2.00, the pIC50 [2] was < 2.00 and the pIC50 [3] was < 2.00.

With `Nc1ncnc2c1nc(Br)n2[C@@H]1O[C@H](CO)[C@@H](O)[C@H]1NC(=O)c1ccccc1` the pIC50 [1] was 2.20, the pIC50 [2] was 2.52 and the pIC50 [3] was < 2.00.

For `Cc1nc(N)c2[nH]cnc2n1`, the pIC50 [1] was 2.10, the pIC50 [2] was 2.22 and the pIC50 [3] was < 2.00.

`Nc1ncnc2c1nc(-c1cccs1)n2CCNCc1ccccc1` gave a pIC50 [1] of 3.30, a pIC50 [2] of 3.40 and a pIC50 [3] of 3.22.

For `Nc1ncnc2c1ncn2[C@@H]1CCC[C@H]1NC(=O)c1ccccc1`, the pIC50 [1] was < 2.40 and the pIC50 [2] was < 2.40.

For `COc1cccc(C(=O)N[C@@H]2CCC[C@H]2n2cnc3c(N)ncnc32)c1`, the pIC50 [1] was < 2.40 and the pIC50 [2] was < 2.30.

For `Nc1ncnc2c1ncn2[C@@H]1CCC[C@H]1NC(=O)c1cccc(Cl)c1`, the pIC50 [1] was < 2.40 and the pIC50 [2] was < 2.70.

With `Nc1ncnc2c1nc(Sc1ncccn1)n2C1O[C@H](CO)[C@@H](O)[C@H]1O` (stereo partly drawn) the pIC50 [1] was 2.70, the pIC50 [2] was 2.40 and the pIC50 [3] was 2.10.

For `Nc1ncnc2c1ncn2C1O[C@H](CNC(=O)C(c2ccccc2)c2ccccc2)[C@@H](O)[C@H]1O` (stereo partly drawn), the pIC50 [1] was 3.60, the pIC50 [2] was 3.60 and the pIC50 [3] was 3.60.

In the case of `Nc1ncnc2c1nc(SC1CCCCC1)n2C1O[C@H](CO)[C@@H](O)[C@H]1O` (stereo partly drawn), the pIC50 [1] was < 3.00, the pIC50 [2] was < 2.70 and the pIC50 [3] was < 2.70.

In the case of `CCc1ccc(-c2ccc(C(=O)NC[C@H]3OC(n4cnc5c(N)ncnc54)[C@H](O)[C@@H]3O)cc2)cc1` (stereo partly drawn), the pIC50 [1] was < 3.00, the pIC50 [2] was 3.12 and the pIC50 [3] was < 2.70.

`Nc1ncnc2c1ncn2[C@@H]1O[C@H](CO)[C@@H](O)[C@H]1O` [ADENOSINE] showed a pIC50 [1] of 1.00, a pIC50 [2] of 1.30 and a pIC50 [3] of 1.46.
